In article PMC5019276 (International Journal of Nanomedicine, 2016):
≈ marks a conversion by molar mass, not a printed value.

Key:
[1] = In vitro drug release by dialysis; assay type: physicochemical; details: pH 2.0, 5.0 and 6.8, after 72 hours
Method in brief: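 Dialysis (MWCO 6–8 kDa): 2.5 mL of nanoparticle or free-drug solution (drug 0.2 mg/mL) against 10 mL medium. Media were 0.05 M glycine–HCl pH 2.0, 0.05 M phosphate pH 5.0 and 0.05 M phosphate pH 6.8, each with 1% ascorbic acid and 0.1% BHT. Stirred at 37°C for 72 h; 3.0 mL withdrawn at intervals and replaced. Drug measured by C18 HPLC at 420 nm. Run three times.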

[2] = test system: HT-29 cells; experiment: In vitro cytotoxicity, MTT assay; assay type: cell-based; details: Homo sapiens, HT-29, read-out: IC50 (half maximal inhibitory concentration)
Method in brief: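 HT-29 cells were grown in RPMI-1640 with 10% FBS and 1% penicillin/streptomycin. They were seeded at 3–5×10^4 cells/well and cultured 24 h at 37°C in humid 5% CO2. Drug-loaded and blank nanoparticles were then tested by MTT, with absorbance read at 490 nm. Viability (%) = absorbance of treated cells / absorbance of untreated cells × 100. Triplicates; mean ± SD (n=3).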

[3] = test system: HT-29 cells; experiment: Intracellular uptake by fluorescence microscopy; assay type: cell-based, Human; details: 7.5 μg/mL, 3 hours, 37°C
Method in brief: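 HT-29 cells were seeded at 2.5×10^4 cells/well and incubated overnight at 37°C in 5% CO2. They were exposed to free drug or drug-loaded nanoparticles at 7.5 μg/mL for 3 h at 37°C, with untreated and blank-nanoparticle controls. Cells were rinsed three times with 37°C PBS. Imaging used fluorescence microscopy with 420–490 nm excitation and 490–560 nm emission.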

[4] = In vivo oral administration and pharmacokinetics; set-up: species or system rats; details: plasma, 100 mg/kg

- release after 72 hours (in words) [1]: completed its release/diffusion
- Cmax ([4]; male, Sprague Dawley, rat, po): 11000 ± 1170 ng/mL
- MRT last ([4]; male, Sprague Dawley, rat, po): 4.33 ± 0.67 h
- Tmax ([4]; male, Sprague Dawley, rat, po): 1 h
- half-life ([4]; male, Sprague Dawley, rat, po): 0.9 ± 0.89 h
- AUC0–24 hours ([4]; oral): 65120 ± 7420 ng·h/mL
SMILES: COc1cc(/C=C/C(=O)CC(=O)/C=C/c2ccc(O)c(OC)c2)ccc1O [Cur, Curcumin]
- IC50 [2]: 28.5 µg/mL (≈ 77.4 µM)
- fluorescence of cells (cell uptake) [3]: relatively faint
